NTR1 agonist: activates human neurotensin receptor 1. P30989. NTR1-U2OS beta-arrestin-GFP spot imaging, agonist mode. activation, % at 20 µM. 330,000 tested, 0.17% active;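 active = activation at or above 40% of the spot to cytoplasm intensity ratio, with at least 20 cells analyzed; inconclusive = wells under 20 cells, flagged as cytotoxic or low count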
Target sequence (P30989 whole entry, looked up): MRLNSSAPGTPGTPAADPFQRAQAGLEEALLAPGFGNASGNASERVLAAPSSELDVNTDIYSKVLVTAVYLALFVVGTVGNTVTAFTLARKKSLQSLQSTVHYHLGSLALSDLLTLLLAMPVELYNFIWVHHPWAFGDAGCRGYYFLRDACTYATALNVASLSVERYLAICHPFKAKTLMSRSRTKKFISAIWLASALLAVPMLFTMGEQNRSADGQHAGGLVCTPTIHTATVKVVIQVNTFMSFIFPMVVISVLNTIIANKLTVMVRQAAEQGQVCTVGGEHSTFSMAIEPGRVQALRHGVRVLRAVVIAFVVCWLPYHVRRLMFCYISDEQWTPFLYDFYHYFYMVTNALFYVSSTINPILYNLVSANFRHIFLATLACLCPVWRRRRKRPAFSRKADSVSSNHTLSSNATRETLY
MC4R ag barr: human MC4R agonism via beta-arrestin | 360,000 tested, 0.98% active | P32245 | activation, % at 8.9 µM | AID 540308 | U2OS MC4R beta-arrestin complementation, luminescence; percent of melanotan II response, DMSO zero;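 active = activation above a per-plate cutoff, the mean activation of sample wells on that plate plus 3 SD, cut at about 8% in these data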
Target sequence (P32245 whole entry, looked up): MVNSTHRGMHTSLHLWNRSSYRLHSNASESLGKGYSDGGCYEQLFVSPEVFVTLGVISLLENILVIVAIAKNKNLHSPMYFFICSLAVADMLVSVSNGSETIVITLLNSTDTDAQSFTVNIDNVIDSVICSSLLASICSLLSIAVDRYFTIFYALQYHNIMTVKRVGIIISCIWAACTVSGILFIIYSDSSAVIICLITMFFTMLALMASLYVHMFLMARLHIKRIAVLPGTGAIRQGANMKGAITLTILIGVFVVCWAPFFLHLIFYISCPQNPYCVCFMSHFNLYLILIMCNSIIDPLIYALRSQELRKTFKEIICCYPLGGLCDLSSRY
HGIII-sPLA2 inh: Blocks human group III sPLA2 activity; QFRET BODIPY PC-A2 liposome hydrolysis, fluorescence; 370,000 tested, 0.56% active; AID 743126; Q9NZ20; inhibition, % at 12.2 µM;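 active = inhibition above mean plus 3 SD of compounds lying within the high and low control bounds, cut at about 19% in these data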
Granule exo inh: blocks lytic granule exocytosis; inhibition, % at 10 µM; TALL-104 LAMP-1 surface exposure, flow cytometry; cells stimulated with thapsigargin and PMA; 360,000 tested, 0.66% active;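 active = inhibition above about 55%, limit read from the data; inconclusive = no clear call, values can overlap the other calls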
MC4R antagonist: antagonists of human melanocortin 4 receptor (MC4R). inhibition, % at 6.5 µM. P32245. 360,000 tested, 0.48% active. MC4R-expressing cells, MTII-stimulated cAMP, LANCE TR-FRET;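 active = inhibition above its plate's cutoff, the mean of tested wells on that plate plus 3 SD, cut at about 29% in these data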
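System – human MC4R-expressing U2OS cells · Also added – Melanotan II · Dosing – one concentration, 6.5 µM nominal · Timing – 30-min compound, 1-h challenge, 1-h detection, room temperature · Measured by – Eu-cAMP/anti-cAMP TR-FRET, emission 671 nm · Replicates – singlicate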
A1 inh: inhibitors of the anti-apoptotic protein A1, read as caspase activation. MEF A1-2A-BIM cells, Caspase-Glo 3/7 luminescence, 3 h; percent of clofoctol response, vehicle zero. caspase activation, % (concentration not given with the values). 330,000 tested, 0.066% active;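 active = over half of replicate activation scores above 10%, or exactly half above 10 with the replicate mean above 10; inconclusive = replicate mean below 10 yet half the replicates above 10; inactive = over half of replicates below 10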
Of the large screens only hits and unclear results are named; the others gave an inactive call. Rows were chosen to be rich in hits. Some 2.5% of all compounds tested hit in one or more screens of this group.

C#CCOCCOCCOCCNc1nc(N2CCN(C(=O)C([C@@H](C)CC)n3cc(C(N)Cc4ccc(O)cc4)nn3)CC2)nc(N2CCN(C(=O)[C@H](CCC(=O)O)n3cc(C(N)Cc4ccc(O)cc4)nn3)CC2)n1 (stereo not given in full)	Granule exo inh 64 (no result: HGIII-sPLA2 inh)
CCN(CC)S(=O)(=O)c1cccc(NC(=O)Nc2cccc(C(F)(F)F)c2)c1	NTR1 agonist 41
Cc1ccc(C(=O)/C=C/c2ccc(-c3ccc(C)cc3)o2)cc1	Granule exo inh 71.5
O=C(O)CCn1c(CO)nc2ccccc21	none
Cc1nn(CCO)c2nc(-c3cccs3)cc(C(F)(F)F)c12	MC4R ag barr 8.5
CNc1sc(C(=O)c2cccs2)c(N)c1-c1nc2ccccc2s1	Granule exo inh 65.0
Oc1c(Br)cc(Br)cc1/C=N/NC(=S)N[C@H]1CC2C=CC1C2 (stereo not given in full)	HGIII-sPLA2 inh 45
COc1ccc(NC(=O)c2cccc3ccccc23)cc1	none
CC(=O)c1ccc(N2CCN(C(=O)C(=O)c3cn(CC(=O)N4CCOCC4)c4ccccc34)CC2)cc1	none (no result: NTR1 agonist, A1 inh)
COC(=O)[C@]12C[C@H](CC(=O)N3CCCCC3)C(=O)N(Cc3ccc(Cl)cc3Cl)C1=C[C@H](C1CCCC1)O[C@@H]2C	none (no result: NTR1 agonist, MC4R ag barr, Granule exo inh, MC4R antagonist, A1 inh)
Cc1cccc(N2CCN(S(=O)(=O)c3ccc(-c4ccc(=O)[nH]n4)o3)CC2)c1C	MC4R ag barr 8.3
O=C1CC(Sc2nnc(-c3ccccc3)o2)C(=O)N1c1ccccc1 (stereo not given)	Granule exo inh 66.0
COc1cc(C2Oc3ccccc3C=C2[N+](=O)[O-])cc(OC)c1OC (stereo not given)	Granule exo inh 59.7 (no result: NTR1 agonist, A1 inh)
COCCNc1nc(NCC2CCCCC2)c2sc(-c3ccccc3)cc2n1	none (no result: NTR1 agonist, A1 inh)
CC(C)Cc1cc(C(=O)N2CCCC(CO)(Cc3ccc(F)cc3F)C2)n[nH]1 (stereo not given)	none
COc1cc(CNc2ncnc3c2[nH]c2ccc(C)cc23)cc(OC)c1	Granule exo inh 56.2
COc1ccc(N2C(=O)[C@@H]3[C@H](C2=O)[C@H]2C=CC=NN2[C@@H]3C(=O)Nc2ccc(Cl)cc2)cc1	MC4R antagonist 29
FC(F)(F)c1cccc(N2CCN(C(=S)NC3CCCC3)CC2)c1	MC4R ag barr 8.3
NC(=O)c1ccc(NC(=O)C#Cc2ccccc2)cc1	none
COCc1cc(CN(C)C(=O)C2CCC(=O)N(Cc3cccc(OC)c3)C2)[nH]n1 (stereo not given)	none
COCCCn1c(SCCc2ccccc2)nc2cc(OC)c(OC)cc2c1=N	MC4R ag barr 9.4, Granule exo inh 60
Cc1c(CCOC(=O)c2ccccc2)sc[n+]1CC(=O)c1ccc(Br)cc1	Granule exo inh 95 (no result: HGIII-sPLA2 inh)
CCOc1ccc(C(=O)C(CN2CCOCC2)c2ccccc2)cc1 (stereo not given)	none (no result: NTR1 agonist)
Cc1cc(C)cc(N2C(=O)C=CC2=O)c1	MC4R antagonist 32.7 (no result: NTR1 agonist, A1 inh)
CCN(CC(=O)Nc1cc(Cl)ccc1C)C(=O)C1CC1	none
CCCCNC(=O)c1ccc(/C=C2\Oc3ccccc3N(C)C2=O)cc1	MC4R ag barr 9.2
N#CC1(NC(=O)COC(=O)c2cc(O)c3ccccc3c2O)CCCCC1	Granule exo inh 61.1 (no result: HGIII-sPLA2 inh)
CCc1ccc2nc(N(CCN(C)C)C(=O)/C=C/c3cccs3)sc2c1	Granule exo inh 67 (no result: HGIII-sPLA2 inh)
CCOC(=O)CC[C@@H]1CC[C@]2(CCCN(Cc3ccc(OC)cc3)C2)O1	none (no result: NTR1 agonist, MC4R ag barr, Granule exo inh, MC4R antagonist, A1 inh)
O=C(O)CCCCCN1C(=O)/C(=C\c2ccc(-c3ccc(Cl)cc3)o2)SC1=S	Granule exo inh 87
COc1ccc(N2C(=S)N=C(Nc3ccccc3)C23CCCCC3)cc1	MC4R ag barr 14
Cc1ccc2nc(-c3ccc(NS(=O)(=O)c4c(C)n(C)c(=O)n(C)c4=O)cc3)sc2c1	none
COc1cccc(C(=O)Nc2ccc3nc(N4CCN(c5ncccn5)CC4)cc(C)c3c2)c1OC	NTR1 agonist 47 (no result: MC4R ag barr, HGIII-sPLA2 inh, Granule exo inh, MC4R antagonist)
NNC(=O)c1ccccc1OCCOc1ccccc1	Granule exo inh 59
O=S1(=O)c2ccc(N3CCN(Cc4ccccc4F)CC3)cc2Oc2ccccc2CN1Cc1cn(Cc2ccc(F)cc2)nn1	none (no result: NTR1 agonist, MC4R ag barr, Granule exo inh, MC4R antagonist, A1 inh)
O=C(NCc1ccccc1)O[C@H]1CC[C@@]23CCCN2C(=O)CCC[C@H]3C1	none (no result: NTR1 agonist, MC4R ag barr, Granule exo inh, MC4R antagonist, A1 inh)
Cc1ccc(C(=O)CSc2nnc(-c3ccccn3)n2-c2ccccc2)cc1	none (no result: NTR1 agonist, MC4R ag barr, Granule exo inh, MC4R antagonist, A1 inh)
O=C(N=Nc1c(O)[nH]c2ccc([N+](=O)[O-])cc12)c1cc(-c2ccccc2Cl)nc2ccccc12	A1 inh 48.3
O=C(CSc1ncccc1C(=O)O)NC1CCCCC1	A1 inh 5.5
CCOC(=O)c1ccc(-c2ccc(/C=N/NC(=O)CN(c3cccc(C)c3)S(C)(=O)=O)o2)cc1	A1 inh 17.4
Cc1ccc(S(=O)(=O)N(C(=O)c2ccncc2)c2ccc(OC(=O)c3ccncc3)c3ccccc23)c(C)c1	Granule exo inh 99.5 (no result: HGIII-sPLA2 inh)
O=C1C(=O)c2c(C(=O)c3ccccc3)coc2-c2ccccc21	MC4R ag barr 8.7, Granule exo inh 92.2
Cc1cc(C(=O)N2CCN(S(=O)(=O)c3ccccc3C#N)CC2)c(C)o1	none
CCOC(=O)N1CCN(S(=O)(=O)N2CCCC(C(=O)NCc3cc(Br)ccc3OC)C2)CC1 (stereo not given)	none (no result: NTR1 agonist, A1 inh)
Cc1[nH]n(-c2ccccc2)c(=O)c1C=NC1CCCCC1	none
O=C(Nc1ccccc1-c1nnc(SCc2ccc(Cl)cc2)o1)c1ccccc1	none (no result: A1 inh)
Cc1ccc2oc(C(=O)N(C)Cc3ccon3)c(C)c2c1	none
CCc1ccc(S(=O)(=O)/N=C2/C=C(Sc3ncn[nH]3)C(=O)c3ccccc32)cc1	Granule exo inh 98, MC4R antagonist 60 (no result: NTR1 agonist, HGIII-sPLA2 inh)
COc1ccc(C(=O)Nc2ccc(N3CCN(Cc4ccccc4)CC3)cc2)cc1	none
Cc1ccc(OCCn2c(CCNC(=O)c3ccc(F)cc3F)nc3ccccc32)cc1	none (no result: NTR1 agonist, MC4R ag barr, Granule exo inh, MC4R antagonist, A1 inh)

High-throughput results as filed in PubChem.
